{"data": "Measured values of several laboratories", "target": "Serine/threonine-protein kinase PAK 3 (PAK3, Homo sapiens, UniProt O75914)", "note": "Lines come from different studies, so protocols differ."}
{"Structure (SMILES)": "CC(C)(C)c1nc2c(s1)c1nc(N)ncc1c1ccc(NS(=O)(=O)c3c(F)cccc3F)c(F)c12", "effect on": "enzyme activity", "mode": "inhibitor", "method": "radiometric", "tested at": "1 µM", "measurement": "remaining activity", "result": "87%"}
{"Structure (SMILES)": "CCCOc1ccc(OC)c(F)c1C(=O)c1ccc(C(=O)N[C@@H]2CNC[C@H]2NC(=O)c2ccc3[nH]ncc3c2)cc1", "effect on": "enzyme activity", "mode": "inhibitor", "tested at": "10 µM", "measurement": "remaining activity", "result": "51%"}
{"Structure (SMILES)": "O=C(O)c1cc(-c2ccc(C3CCNCC3)cc2)c2ccc(-c3ccc(C(F)(F)F)cc3)cc2c1", "effect on": "cell-free assay", "method": "competition with immobilised ligand", "tested at": "1 µM", "measurement": "remaining binding", "result": "100%"}
{"Structure (SMILES)": "O=C1Nc2ccc(Cl)cc2C1=Cc1cc(Cl)c(O)c(Cl)c1", "effect on": "cell-free assay", "tested at": "0.5 µM", "measurement": "remaining signal", "result": "94.3%"}
{"Structure (SMILES)": "O=C(N[C@H]1CCCCC/C=C\\C2C[C@@]2(C(=O)O)NC(=O)[C@@H]2C[C@@H](Oc3ccncc3)CN2C1=O)OC1CCCC1 (stereo partly shown)", "effect on": "binding", "method": "competition with immobilised ligand", "tested at": "1 µM", "measurement": "remaining binding", "result": "88%"}
{"Structure (SMILES)": "COc1cc2c(Nc3ccc(Br)cc3F)ncnc2cc1OCC1CCN(C)CC1", "effect on": "cell-free assay", "tested at": "0.5 µM", "measurement": "remaining signal", "result": "103%"}
{"Structure (SMILES)": "COc1cc2ncnc(Nc3ccc(Oc4ccccc4)c(C)c3C)c2cc1OC", "effect on": "enzyme activity", "mode": "inhibitor", "tested at": "1 µM", "measurement": "inhibition", "result": "10%"}
{"Structure (SMILES)": "Nc1ncnc2occ(-c3ccc(NC(=O)Nc4cc(C(F)(F)F)ccc4F)cc3)c12", "effect on": "cell-free assay", "mode": "inhibitor", "tested at": "20 µM", "measurement": "remaining signal", "result": "14%"}
{"Structure (SMILES)": "N#CC1(c2ccccn2)CCN(Cc2cc(C(=O)N3CCCC3)c(=O)n3ccccc23)CC1", "effect on": "cell-free assay", "method": "competition with immobilised ligand", "tested at": "1 µM", "measurement": "remaining binding", "result": "100%"}
{"Structure (SMILES)": "Cc1ccc(Nc2nccc(N(C)c3ccc4c(C)n(C)nc4c3)n2)cc1S(N)(=O)=O", "effect on": "enzyme activity", "mode": "inhibitor", "tested at": "0.3 µM", "measurement": "inhibition", "result": "29%"}
{"Structure (SMILES)": "CCCS(=O)(=O)Nc1ccc(F)c(C(=O)c2c[nH]c3ncc(-c4ccc(Cl)cc4)cc23)c1F", "effect on": "enzyme activity", "mode": "inhibitor", "tested at": "1 µM", "measurement": "inhibition", "result": "< 20%"}
{"Structure (SMILES)": "O=C1NC(=O)c2cc(Nc3ccc(F)cc3)c(Nc3ccc(F)cc3)cc21", "effect on": "cell-free assay", "tested at": "0.5 µM", "measurement": "remaining signal", "result": "99.4%"}
{"Structure (SMILES)": "O=C(Nc1cnn(-c2csc(C(=O)NC3COC3)c2)c1)Nc1ccccc1Cl", "effect on": "enzyme activity", "mode": "inhibitor", "tested at": "5 µM", "measurement": "remaining activity", "result": "97.4%"}
{"Structure (SMILES)": "Cn1cc(Cl)c2c(Oc3c(F)cc(Nc4cc(Cl)nc(N)n4)cc3F)ccnc21", "effect on": "cell-free assay", "method": "competition with immobilised ligand", "tested at": "0.1 µM", "measurement": "remaining binding", "result": "100%"}
{"Structure (SMILES)": "Cc1sc(C(=O)NC2COC2)cc1-n1cc(NC(=O)Nc2c(F)cccc2Cl)cn1", "effect on": "enzyme activity", "mode": "inhibitor", "tested at": "10 µM", "measurement": "remaining activity", "result": "114%"}
{"Structure (SMILES)": "COc1cc2ncnc(Nc3ccc(F)c(Cl)c3)c2cc1OCCCN1CCOCC1", "effect on": "cell-free assay", "tested at": "0.5 µM", "measurement": "remaining signal", "result": "106%"}
{"Structure (SMILES)": "CCCOc1ccc([C@H]2[C@H](C(=O)O)[C@@H](c3ccc4c(c3)OCO4)CN2CC(=O)Nc2c(CC)cccc2CC)cc1", "effect on": "cell-free assay", "method": "competition with immobilised ligand", "tested at": "1 µM", "measurement": "remaining binding", "result": "100%"}
{"Structure (SMILES)": "CN1CC(Oc2cnc(C#N)cc2-c2ccn3nc(NC(=O)C4CC4)cc3c2)C1", "effect on": "enzyme activity", "mode": "inhibitor", "tested at": "1 µM", "measurement": "inhibition", "result": "-10%"}
{"Structure (SMILES)": "CC(C)(O)[C@H]1CC[C@H](Nc2ccc3ncc(-c4cccc(C(F)(F)F)c4)n3n2)CC1", "effect on": "enzyme activity", "mode": "inhibitor", "tested at": "1 µM", "measurement": "remaining activity", "result": "94.2%"}
